Reference: ChEMBL document CHEMBL1777764, “Synthesis and evaluation of 1-(1H-indol-3-yl)ethanamine derivatives as new antibacterial agents” (Bioorg Med Chem, 2011)
Values after ≈ are worked out from the molar mass of the structure shown.

Legend:
Enterobacter cloacae = assay: microbe, parasite or virus in culture; conditions: ATCC 13047, 18 h
Serratia marcescens = assay: microbe, parasite or virus in culture; conditions: CIP 103551, 18 h
[1] = system: Staphylococcus epidermidis; assay: Antibacterial activity against Staphylococcus epidermidis CIP 103627 after 18 hrs by broth microdilution method; type: functional; conditions: CIP 103627, 18 h
Outline: (§1)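 MIC by broth microdilution per ISO 20776-1:2006 and CLSI M07-A8. Inoculum 10^6 cfu/ml in Mueller-Hinton broth with compound serially diluted, final concentrations 2 to 128 ug/ml, duplicate rows, no-drug growth control. Incubation 18 h at 37 °C. MIC taken as lowest concentration giving complete inhibition of visible growth. Each compound tested at least twice.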

KB [2] = assay: Cytotoxicity against human KB cells at 1 uM; type: cell-based
Pseudomonas aeruginosa = assay: microbe, parasite or virus in culture; conditions: CIP 5933, 18 h
Streptococcus pyogenes = assay: Antibacterial activity against Streptococcus pyogenes CIP 104226 after 18 hrs by broth microdilution method; type: functional; conditions: CIP 104226, 18 h
Outline: (§2)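 Broth microdilution following ISO 20776-1:2006 and CLSI M07-A8, in Mueller-Hinton broth. Inoculum was 10^6 cfu/ml, with compound serial dilutions spanning 2 to 128 ug/ml and a compound-free growth control well. Plates were incubated 18 h at 37 °C. MIC was the lowest concentration giving complete inhibition of visible growth. Each compound was tested at least twice.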

Staphylococcus aureus [3] = assay: Antibacterial activity against Staphylococcus aureus CIP 103428 after 18 hrs by broth microdilution method; type: functional; conditions: CIP 103428, 18 h
Outline: as §1

MRC5 [4] = assay: Cytotoxicity against human MRC5 cells at 10 uM; type: cell-based; conditions: mrc5, 10 µM
Haemophilus influenzae = assay: Antibacterial activity against Haemophilus influenzae ATCC 49766 after 18 hrs by broth microdilution method; type: functional; conditions: ATCC 49766, 18 h
Outline: (§3)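 Broth microdilution following ISO 20776-1:2006 and CLSI M07-A8, in Mueller-Hinton broth […]. Inoculum was 10^6 cfu/ml, with compound serial dilutions spanning 2 to 128 ug/ml and a compound-free growth control well. Plates were read after 18 h at 37 °C. MIC was the lowest concentration with no visible growth. Each compound was tested at least twice.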

Staphylococcus aureus [5] = assay: Antibacterial activity against vancomycin intermediate Staphylococcus aureus […] after 18 hrs by broth microdilution method; type: functional
Outline: as §2

HCT-116 [6] = assay: Cytotoxicity against human HCT116 cells at 10 uM; type: cell-based; conditions: hct-116, 10 µM
Streptococcus mitis = assay: Antibacterial activity against Streptococcus mitis CIP 103335 after 18 hrs by broth microdilution method; type: functional; conditions: CIP 103335, 18 h
Outline: as §3

Streptococcus pneumoniae [7] = assay: Antibacterial activity against Streptococcus pneumoniae ATCC 6303 after 18 hrs by broth microdilution method; type: functional; conditions: ATCC 6303, 18 h
Outline: (§4)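 MIC by broth microdilution per ISO 20776-1:2006 and CLSI M07-A8. Inoculum 10^6 cfu/ml in Mueller-Hinton broth […]. Compound serially diluted, final 2 to 128 ug/ml, duplicate rows, no-drug growth control. Read after 18 h at 37 °C as lowest concentration fully inhibiting visible growth. At least two experiments.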

Staphylococcus aureus [8] = assay: Antibacterial activity against methicillin-resistant Staphylococcus aureus ATCC 33592 after 18 hrs by broth microdilution method; type: functional; conditions: ATCC 33592, 18 h
Outline: as §2

Escherichia coli = assay: Antibacterial activity against Escherichia coli ATCC 25922 after 18 hrs by broth microdilution method; type: functional; conditions: ATCC 25922, 18 h
Outline: as §2

Staphylococcus aureus [9] = assay: Antibacterial activity against Staphylococcus aureus ATCC 29213 after 18 hrs by broth microdilution method; type: functional; conditions: ATCC 29213, 18 h
Outline: as §1

Staphylococcus aureus [10] = assay: Antibacterial activity against Staphylococcus aureus ATCC 6538 after 18 hrs by broth microdilution method; type: functional; conditions: ATCC 6538, 18 h
Outline: as §1

Streptococcus pneumoniae [11] = assay: Antibacterial activity against Streptococcus pneumoniae ATCC 49619 after 18 hrs by broth microdilution method; type: functional; conditions: ATCC 49619, 18 h
Outline: as §4

[12] = system: Staphylococcus epidermidis; assay: Antibacterial activity against Staphylococcus epidermidis CIP 81.55 after 18 hrs by broth microdilution method; type: functional; conditions: CIP 81.55, 18 h
Outline: as §1

Klebsiella pneumoniae = assay: microbe, parasite or virus in culture; conditions: ATCC 35657, 18 h
Staphylococcus aureus [13] = assay: Antibacterial activity against Staphylococcus aureus ATCC 9144 after 18 hrs by broth microdilution method; type: functional; conditions: ATCC 9144, 18 h
Outline: as §1

Enterococcus faecium = assay: Antibacterial activity against Enterococcus faecium CIP 54.32 after 18 hrs by broth microdilution method; type: functional; conditions: CIP 54.32, 18 h
Outline: as §2

Staphylococcus aureus [14] = assay: Antibacterial activity against Staphylococcus aureus CIP 65.6 after 18 hrs by broth microdilution method; type: functional; conditions: CIP 65.6, 18 h
Outline: as §1

Staphylococcus aureus [15] = assay: Antibacterial activity against Staphylococcus aureus ATCC 25923 after 18 hrs by broth microdilution method; type: functional; conditions: ATCC 25923, 18 h
Outline: as §1

HCT-116 [16] = assay: Cytotoxicity against human HCT116 cells at 1 uM; type: cell-based; conditions: hct-116, 1 µM
Streptococcus agalactiae = assay: Antibacterial activity against Streptococcus agalactiae ATCC 12400 after 18 hrs by broth microdilution method; type: functional; conditions: ATCC 12400, 18 h
Outline: as §2

Staphylococcus aureus [17] = assay: Antibacterial activity against methicillin-resistant Staphylococcus aureus CIP 65.25 after 18 hrs by broth microdilution method; type: functional; conditions: CIP 65.25, 18 h
Outline: as §2

Enterococcus faecalis = assay: Antibacterial activity against Enterococcus faecalis ATCC 29212 after 18 hrs by broth microdilution method; type: functional; conditions: ATCC 29212, 18 h
Outline: as §2

KB [18] = assay: Cytotoxicity against human KB cells at 10 uM; type: cell-based
[19] = system: Staphylococcus epidermidis; assay: Antibacterial activity against Staphylococcus epidermidis ATCC 12228 after 18 hrs by broth microdilution method; type: functional; conditions: ATCC 12228, 18 h
Outline: as §1

MRC5 [20] = assay: Cytotoxicity against human MRC5 cells at 1 uM; type: cell-based; conditions: mrc5, 1 µM
Acinetobacter baumannii = assay: microbe, parasite or virus in culture; conditions: ATCC 19606 = CIP 70.34 = JCM 6841, 18 h

Cl.Cl.Cl.NCC(NO)c1c[nH]c2ccc(Cl)cc12 (stereo not given) showed an MIC (Enterobacter cloacae) of 128 µg/mL, an MIC (Serratia marcescens) of 128 µg/mL and an MIC [1] of 16 µg/mL. The Activity (KB [2]) was “Non-toxic”, the MIC (Pseudomonas aeruginosa) was 128 µg/mL and the MIC (Streptococcus pyogenes) was 128 µg/mL. For the same compound, the MIC (Staphylococcus aureus [3]) was 16 µg/mL, the Activity (MRC5 [4]) was “Non-toxic” and the MIC (Haemophilus influenzae) was 128 µg/mL. The MIC (Staphylococcus aureus [5]) was 16 µg/mL, the Activity (HCT-116 [6]) was “Non-toxic” and the MIC (Streptococcus mitis) was 128 µg/mL. The MIC (Streptococcus pneumoniae [7]) was 64 µg/mL, the MIC (Staphylococcus aureus [8]) was 16 µg/mL and the MIC (Escherichia coli) was 64 µg/mL. The MIC (Staphylococcus aureus [9]) was 16 µg/mL, the MIC (Staphylococcus aureus [10]) was 16 µg/mL and the MIC (Streptococcus pneumoniae [11]) was 64 µg/mL. For the same compound, the MIC [12] was 16 µg/mL, the MIC (Klebsiella pneumoniae) was 128 µg/mL and the MIC (Staphylococcus aureus [13]) was 16 µg/mL. It also gave an MIC (Enterococcus faecium) of over 128 µg/mL, an MIC (Staphylococcus aureus [14]) of 16 µg/mL and an MIC (Staphylococcus aureus [15]) of 16 µg/mL. The Activity (HCT-116 [16]) was “Non-toxic”, the MIC (Streptococcus agalactiae) was 128 µg/mL and the MIC (Staphylococcus aureus [17]) was 16 µg/mL. For the same compound, the MIC (Enterococcus faecalis) was over 128 µg/mL, the Activity (KB [18]) was “Non-toxic” and the MIC [19] was 16 µg/mL. The Activity (MRC5 [20]) was “Non-toxic” and the MIC (Acinetobacter baumannii) was 128 µg/mL.
Work on Cl.Cl.NCC(NO)c1c[nH]c2ccc(Br)cc12 (stereo not given) yielded an MIC (Enterobacter cloacae) of 64 µg/mL, an MIC (Serratia marcescens) of 64 µg/mL and an MIC [1] of 8 µg/mL. The Activity (KB [2]) was “Non-toxic”, the MIC (Pseudomonas aeruginosa) was 64 µg/mL and the MIC (Streptococcus pyogenes) was 64 µg/mL. For the same compound, the MIC (Staphylococcus aureus [3]) was 16 µg/mL, the Activity (MRC5 [4]) was “Non-toxic” and the MIC (Staphylococcus aureus [5]) was 16 µg/mL. The Activity (HCT-116 [6]) was “Non-toxic”, the MIC (Streptococcus mitis) was 64 µg/mL and the MIC (Streptococcus pneumoniae [7]) was 64 µg/mL. The MIC (Staphylococcus aureus [8]) was 16 µg/mL, the MIC (Escherichia coli) was 16 µg/mL and the MIC (Staphylococcus aureus [9]) was 16 µg/mL. It also gave an MIC (Staphylococcus aureus [10]) of 16 µg/mL, an MIC (Streptococcus pneumoniae [11]) of 64 µg/mL and an MIC [12] of 8 µg/mL. For the same compound, the MIC (Klebsiella pneumoniae) was 64 µg/mL, the MIC (Staphylococcus aureus [13]) was 16 µg/mL and the MIC (Enterococcus faecium) was 128 µg/mL. For the same compound, the MIC (Staphylococcus aureus [14]) was 16 µg/mL, the MIC (Staphylococcus aureus [15]) was 16 µg/mL and the Activity (HCT-116 [16]) was “Non-toxic”. For the same compound, the MIC (Streptococcus agalactiae) was 64 µg/mL, the MIC (Staphylococcus aureus [17]) was 16 µg/mL and the MIC (Enterococcus faecalis) was 128 µg/mL. The Activity (KB [18]) was “Non-toxic”, the MIC [19] was 8 µg/mL and the Activity (MRC5 [20]) was “Non-toxic”. The MIC (Acinetobacter baumannii) was 64 µg/mL.
Compound O=C(O)c1cn(C2CC2)c2cc(N3CCNCC3)c(F)cc2c1=O [CIPROFLOXACIN] has an MIC [1] of 0.25 µg/mL (≈ 0.754 µM), an MIC (Streptococcus pyogenes) of 0.25 µg/mL (≈ 0.754 µM) and an MIC (Staphylococcus aureus [3]) of 0.5 µg/mL (≈ 1.51 µM). It also gave an MIC (Haemophilus influenzae) of 0.5 µg/mL (≈ 1.51 µM), an MIC (Staphylococcus aureus [5]) of 32 µg/mL (≈ 96.6 µM) and an MIC (Streptococcus mitis) of 0.25 µg/mL (≈ 0.754 µM). The MIC (Escherichia coli) was 0.064 µg/mL (≈ 0.193 µM), the MIC (Staphylococcus aureus [9]) was 0.5 µg/mL (≈ 1.51 µM) and the MIC (Staphylococcus aureus [10]) was 0.5 µg/mL (≈ 1.51 µM). For the same compound, the MIC [12] was 0.25 µg/mL (≈ 0.754 µM), the MIC (Staphylococcus aureus [13]) was 0.5 µg/mL (≈ 1.51 µM) and the MIC (Enterococcus faecium) was 1 µg/mL (≈ 3.02 µM). For the same compound, the MIC (Staphylococcus aureus [14]) was 0.5 µg/mL (≈ 1.51 µM), the MIC (Staphylococcus aureus [15]) was 0.5 µg/mL (≈ 1.51 µM) and the MIC (Streptococcus agalactiae) was 0.25 µg/mL (≈ 0.754 µM). The MIC (Enterococcus faecalis) was 1 µg/mL (≈ 3.02 µM) and the MIC [19] was 0.25 µg/mL (≈ 0.754 µM).
